Screening results deposited in PubChem BioAssay by several laboratories.
APP 5'UTR act – APP 5'UTR luciferase reporter activation. SH-SY5Y APP 5'UTR luciferase reporter, luminescence; zero percent = DMSO vehicle wells. hit rate 1% among 190,000. activation, % at 2 µM;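 active means activation above a set limit, based on mean plus 3 SD of controls, cut at about 140% in these data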
STAT1 activator – STAT1 signaling activation; NIH 3T3 STAT1-luciferase reporter, IFN-gamma, luminescence; 100% = IFN-gamma alone, no compound; activation (% of control), % at 5.5 µM; hit rate 2.6% among 200,000; AID 932;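 active means activation above the screen-wide mean activation plus 3 SD, cut at about 130% in these data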;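 further: raw ratio to IFN-gamma control signal so 100% means no change and 0% no light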
FLuc inh counter – Photinus pyralis luciferase inhibition counter-screen. P08659. ATPLite firefly luciferase biochemical luminescence, 10 min. inhibition, % at 10 µM. hit rate 1.5% among 200,000. AID 1006;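 active means inhibition above about 50% when tested at 10 µM, limit read from the data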
Target sequence (P08659 whole entry, looked up): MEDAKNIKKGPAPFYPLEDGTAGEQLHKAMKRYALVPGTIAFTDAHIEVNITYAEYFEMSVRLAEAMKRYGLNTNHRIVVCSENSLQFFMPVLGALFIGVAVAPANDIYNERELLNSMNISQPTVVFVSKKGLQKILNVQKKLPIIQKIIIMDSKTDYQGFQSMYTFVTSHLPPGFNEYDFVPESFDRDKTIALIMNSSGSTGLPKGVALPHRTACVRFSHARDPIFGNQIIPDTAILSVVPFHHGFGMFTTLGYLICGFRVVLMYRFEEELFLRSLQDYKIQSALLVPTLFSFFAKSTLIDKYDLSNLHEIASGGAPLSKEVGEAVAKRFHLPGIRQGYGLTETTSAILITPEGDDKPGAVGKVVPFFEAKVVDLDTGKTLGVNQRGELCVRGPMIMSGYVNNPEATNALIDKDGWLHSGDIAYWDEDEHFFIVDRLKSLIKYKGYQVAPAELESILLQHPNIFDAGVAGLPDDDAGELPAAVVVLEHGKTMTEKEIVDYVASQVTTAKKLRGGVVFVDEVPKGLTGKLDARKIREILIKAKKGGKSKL
FLuc stim CS – firefly luciferase counter-screen for stimulation assays; P08659; 200,000 tested, under 10 active; activation factor at 10 µM; ATPlite luciferase biochemical, luminescence, 10 min; 0 = ATP-free wells, 1 = DMSO control;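 active means luciferase activation factor, scaled between plate controls, of at least 2 with compound at 10 µM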
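Material: Luciferase/luciferin reagent mix; Doses: test compounds dosed from 2 mM stocks in 100% DMSO; Schedule: 10 min incubation after luciferase reagent addition, room temperature; Measured by: luminescence from luciferase reaction; Read-out: luminescence gain marking luciferase activators.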
NF-kB neuron act – NF-kB expression increase, human neuronal cells; NF-kB reporter expression; stronger effect = higher value; fold change at 12.5 µM; hit rate 1.6% among 190,000; in the data active means fold change above about 3.3
STAT1 act conf – STAT1 activation, confirmation assay; shares compounds with STAT1 activator; AID 1262; NIH 3T3 STAT1-luciferase reporter, IFN-gamma potentiation, luminescence; 100% = IFN-gamma EC80 alone, no compound; activation (% of control), % at 5.7 µM; hit rate 97% among 1,200;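 active means activation above a set limit carried over from the earlier primary STAT1 screen, cut at about 140% in these data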;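 further: simple ratio to median IFN-gamma plus DMSO wells so 0% means no light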
NFkB act – activates NF-kappaB, counter-screen to STAT1 activators | activation (% of control), % at 5.7 µM | AID 1306 | HEK293T NF-kB luciferase reporter, TNF-alpha stimulated, luminescence; 100% = TNF-alpha with vehicle only | shares compounds with STAT1 activator | hit rate 43% among 1,200;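 active means activation above the mean of solvent-only control wells plus 3 SD, set per campaign, cut at about 130% in these data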;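 further: TNF-alpha given at a submaximal dose yielding about 80% of full reporter signal; values are well signal over median control so 100% means no change and 0% no light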
STAT3 act 2 – activates human STAT3, counter-screen to STAT1 activators; shares compounds with STAT1 activator; U3A cells STAT3-luciferase reporter, IL-6, luminescence; cells lack STAT1; 100 = IL-6 alone, no compound effect; activation (% of control), % at 5.7 µM; hit rate 46% among 1,200;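 active means activation above the solvent-only control well mean plus 3 SD, set per plate batch, cut at about 110% in these data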;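 further: 0% = no luminescence and 100% = median IL-6 plus DMSO wells; higher means more STAT3 reporter activation so hits are non-selective activators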
Starred values were filed as active, the others as inactive; x = no result given. In the library only some 4.1% were active in any assay of this set; here they are far more common.

SMILES	APP 5'UTR act	STAT1 activator	FLuc inh counter	FLuc stim CS	NF-kB neuron act	STAT1 act conf	NFkB act	STAT3 act 2
CCN(CC)c1ccc(NC(=O)c2ccccc2F)cc1	110.9	163.5*	46.8	0.5	6.08*	192.3*	123.5	95.7
O=C(NCc1ccc(Cl)c(Cl)c1)c1ccco1	-0.1	106.0	-8.5	1.1	1.24	x	x	x
COCC(C)N=C1NN=C(c2ccc(NC(C)=O)cc2)CS1 (stereo not drawn)	29.9	100.1	20.4	0.8	1.26	x	x	x
COc1ccc2oc(=O)c(-c3nc(C)cs3)cc2c1	199.3*	134.7*	16.8	0.8	2.1	x	x	x
CC1=C(C)C(=O)NC(Nc2nc(C)c3cc(C)cc(C)c3n2)N1 (stereo not drawn)	-3.0	105.8	x	x	x	x	x	x
CN(c1ccc(C(=O)Nc2ccc(CC#N)cc2)cc1)S(C)(=O)=O	17.6	111.8	9.4	0.9	1.11	x	x	x
COc1ccc(CCNC(=O)C2CCN(C(=O)c3ccc([N+](=O)[O-])cc3)CC2)cc1	-23.3	104.0	-8.9	1.1	1.13	x	x	x
CCOC(=O)NC(=O)COC(=O)Cc1cc(OC)c(OC)c(OC)c1	-8.5	86.2	-0.2	1	1.07	x	x	x
O=C(/C=C/c1ccccc1)c1ccccc1	10.9	111.6	46.7	0.5	1.52	x	x	x
O=C(CCc1nnc(-c2ccc(-c3ccccc3)cc2)o1)N1CCCCC1	-13.8	115.3	4.4	1	x	x	x	x
Cc1ccc(/C=C(\C#N)c2nc3ccccc3[nH]2)s1	215.2*	162.5*	46.6	0.5	6.07*	222.2*	137.3*	101.2
CSc1cccc(NC(=O)CSc2nc3ccccc3o2)c1	110.6	105.8	-1.6	1	1.47	x	x	x
N#CC1=C(SCC(=O)c2ccccc2)NC2=C(C(=O)CCC2)C1c1ccco1 (stereo not drawn)	-68.4	155.7*	2.1	1	2.44	165.7*	128.3	105.7
Cc1ccccc1-c1nnc(-c2ccccc2)o1	137.6*	131.2*	35.2	0.6	4.16*	x	x	x
Nc1nn(-c2ccccc2)c(N)c1N=Nc1ccccc1	3.1	202.5*	51.0*	0.5	8.05*	228.1*	125.8	115.4*
COc1ccc(CC(=O)Nc2ccc(-c3noc(-c4cccc(OC)c4)n3)cc2)cc1	-2.9	90.7	-10.0	1.1	1.23	x	x	x
COc1cc(/C=N/OCC(=O)Nc2cc(C)cc(C)c2)ccc1OCc1ccc(Cl)cc1	102.1	152.1*	13.8	0.9	4.1*	182.7*	131.9	112.7*
CC(C)C(=O)N1CCN(c2ccc(NC(=O)c3ccc([N+](=O)[O-])o3)cc2Cl)CC1	-96.1	153.4*	-4.4	1	0.15	105.3	104.9	111.0*
